In brackets after ≈: the same amount, converted by molar mass. Values belong to the molecule of their own block, whether it stands above or below them.
What was measured:
[1] = biological target: Methionine aminopeptidase 2 (Homo sapiens, UniProt P50579); assay: Inhibition of methionine aminopeptidase 2
[2] = system: KB; assay: Cytotoxicity against human KB cells; format: functional, cell-based
[3] = system: HCT-116; assay: Cytotoxicity against human HCT116 xenografted in SCID mouse at 12.3 mg/kg/day, iv administered as bolus dose from 3 days after tumor implantation for 5 days measured on day 9 relative to control; format: functional
Outline: (§1)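 SCID mice implanted with HCT-116 tumour cells, dosed iv as a bolus daily for 5 days starting 3 days after inoculation and followed to day 30. Tumour response read as %T/C against untreated controls; body weights tracked over the 30 days and compared with untreated controls.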

[4] = system: HCT-116; assay: Cytotoxicity against human HCT116 xenografted in SCID mouse at 25 mg/kg/day, iv administered as bolus dose from 3 days after tumor implantation for 5 days measured on day 11 relative to control; format: functional; outline: as §1
[5] = system: Mus musculus; assay: Toxicity in human HCT116 xenografted SCID mouse assessed as increase in body weight at 12.3 mg/kg/day, iv administered as bolus dose from 3 days after tumor implantation for 5 days measured after 30 days; format: organism-based; set-up: route intravenous; conditions: in vivo, 720 h; outline: as §1
[6] = system: Mus musculus; assay: Toxicity in human HCT116 xenografted SCID mouse assessed as increase in body weight at 25 mg/kg/day, iv administered as bolus dose from 3 days after tumor implantation for 5 days measured after 30 days; format: organism-based; set-up: route intravenous; conditions: in vivo, 720 h; outline: as §1
[7] = system: MDA-MB-435; assay: Cytotoxicity against human MDA-MB-435 cells; format: functional, cell-based; conditions: for CC50: read-out: LC50 (the source's name)
[8] = biological target: Methionine aminopeptidase 1 (Homo sapiens, UniProt P53582); assay: Inhibition of methionine aminopeptidase 1
[9] = system: HCT-116; assay: Cytotoxicity against human HCT116 cells assessed as cell kill at >=20 pg/mL after 168 hrs by clonogenic assay; format: functional
Outline: (§2)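 Clonogenic dose-response on HCT-116 cells with exposures of 2, 24 and 168 h; the value is the concentration giving 90% cell kill at each exposure time.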

[10] = Toxicity in SCID mouse assessed as maximum tolerated dose; format: organism-based; conditions: in vivo
[11] = system: Mus musculus; assay: Toxicity in human HCT116 xenografted SCID mouse at 125 ug/mouse dosed as bolus dose after 23 days; format: organism-based; conditions: in vivo, 552 h
Outline: (§3)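 Bolus injection into SCID mice bearing HCT-116 tumours at 125, 62 or 31 μg/mouse; tumour growth read as %T/C against controls at 23 days.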

[12] = system: HCT-116; assay: Anticancer activity against human HCT116 xenografted in SCID mouse at 62 ug/mouse dosed as bolus dose after 23 days relative to control; format: functional; outline: as §3
[13] = system: HCT-116; assay: Anticancer activity against human HCT116 xenografted in SCID mouse at 31 ug/mouse dosed as bolus dose after 23 days relative to control; format: functional; outline: as §3
[14] = system: MCF7; assay: Growth inhibition of human MCF7 cells; format: functional
[15] = system: PC-3; assay: Cytotoxicity against human PC3 cells; format: functional, cell-based
[16] = system: HCT-116; assay: Cytotoxicity against human HCT116 cells assessed as cell kill at >=3 ng/mL after 2 hrs by clonogenic assay; format: functional; outline: as §2
[17] = system: HCT-116; assay: Cytotoxicity against human HCT116 cells assessed as cell kill at >=2 ng/mL after 24 hrs by clonogenic assay; format: functional; outline: as §2
[18] = system: HCT-116; assay: Cytotoxicity against human HCT116 cells; format: functional, cell-based
Outline: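 HCT-116 cells in liquid culture; IC50 from two determinations, reported as their median.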

[19] = system: HCT-116; assay: Cytotoxicity against human HCT116 cells after 2 hrs by clonogenic assay; format: functional; outline: as §2
[20] = system: HCT-116; assay: Cytotoxicity against human HCT116 cells after 24 hrs by clonogenic assay; format: functional; outline: as §2

Chain of Methionine aminopeptidase 2 (P50579 whole entry): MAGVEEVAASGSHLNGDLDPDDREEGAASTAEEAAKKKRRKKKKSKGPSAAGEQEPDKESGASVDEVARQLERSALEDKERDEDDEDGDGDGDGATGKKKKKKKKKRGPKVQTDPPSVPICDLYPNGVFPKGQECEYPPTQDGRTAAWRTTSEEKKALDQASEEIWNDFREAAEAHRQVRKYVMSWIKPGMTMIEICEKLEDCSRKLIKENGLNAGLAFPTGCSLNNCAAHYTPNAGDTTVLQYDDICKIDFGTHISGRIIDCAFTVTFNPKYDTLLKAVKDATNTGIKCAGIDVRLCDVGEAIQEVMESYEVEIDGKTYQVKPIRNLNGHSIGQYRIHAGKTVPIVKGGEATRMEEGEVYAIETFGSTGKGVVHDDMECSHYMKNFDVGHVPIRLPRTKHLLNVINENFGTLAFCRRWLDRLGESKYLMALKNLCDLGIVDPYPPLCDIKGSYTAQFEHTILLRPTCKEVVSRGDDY

IC50 [1]: > 300000 nM
SMILES: CC(C)(C)OC(=O)Nc1cccnc1C(=O)Nc1nccs1

SMILES: CCC(C)CCCCCCCCCCC(=O)O[C@H]1CC[C@H](NC(=O)[C@H](OC)[C@H](O)[C@@H](O)[C@H](O)/C=C/C(C)C)C(=O)N(C)C1 (some centres not stated) [BENGAMIDE O]
IC50 [1]: > 50000 nM

SMILES: C=C1C[C@H](C)C[C@@H]2CC=C[C@@H](C/C=C\C(=O)O[C@H]([C@@H](O)/C=C/[C@@H]3CC(C)=CCO3)C[C@@H]3O[C@H]3[C@@H](O)C1)O2 [FIJIANOLIDE B]
IC50 [2]: 29 nM | T/C [3]: 80% | T/C [4]: 11% | Activity [5]: Non-toxic | Activity [6]: Non-toxic | IC50 [7]: 2 nM | CC50 [7]: 7 nM

IC50 [8]: Not Active | IC50 [1]: 30 nM
SMILES: CO[C@@H]1[C@H](OC(=O)/C=C/C=C/C=C/C=C/C(=O)O)CC[C@]2(CO2)[C@H]1[C@@]1(C)O[C@@H]1CC=C(C)C [FUMAGILLIN]

SMILES: C=C(C)C[C@H](OC)[C@H](O)C(=O)N[C@@H](OC)C1C[C@@H](O)C(C)(C)[C@@H](C[C@H](O)[C@@H](C)[C@@H]2Cc3c(C)c(O)cc(O)c3C(=O)O2)O1 (some centres not stated) [IRCINIASTATIN]
Activity [9]: 90% | MTD [10]: 0.125 mg/kg | Activity [11]: Toxic | T/C [12]: 75% | T/C [13]: 86% | GI50 [14]: 5.2 nM | CC50 [7]: < 2.5 nM | IC50 [15]: 1 nM | Activity [16]: 90% | Activity [17]: 90%

SMILES: C=CC/C=C\Cc1csc(C(C)(C)[C@H](O)C/C=C\C(=C)CCNC(=O)OC)n1 [MYCOTHIAZOLE]
MTD [10]: 3 mg/kg | IC50 [18]: 1.5 ng/mL (≈ 3.71 nM) | Activity [19]: >10 µg/mL | Activity [20]: >10 µg/mL

SMILES: CO[C@@H]1[C@H](OC(=O)NC(=O)CCl)CC[C@]2(CO2)[C@H]1[C@@]1(C)O[C@@H]1CC=C(C)C [O-CHLOROACETYLCARBAMOYLFUMAGILLOL]
IC50 [8]: Not Active

SMILES: CO[C@@H]1C(=O)CC[C@]2(CO2)[C@@]1(O)[C@@]1(C)O[C@@H]1CC=C(C)C [OVALICIN]
IC50 [8]: Not Active
